This assay addresses GluA2 LBD (S1S2J, rat GluA2-flop subunit, N754S) (Rattus norvegicus, UniProt P19491, DEL528-650/N775S/S652T/V651G). It counts as biochemical. In outline: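 Trypsin-detagged LBD (residues N392-K506/P632-S775, GT linker) from E. coli Origami B(DE3), purified by ion exchange and sizing. Protein 0.017–0.1 mM in 10 mM glutamate, 25 mM NaCl, 25 mM Tris-Cl pH 7, with modulator from DMSO (1 µL per 30 µL); kept at 4 °C; synchrotron SAXS. Dimer fraction fit with monomer/dimer form factors (1FTJ); EC50 from dimerization curves; constants from simultaneous one- or two-site equilibrium fits.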

Where “and” joins values, the source holds several entries; their conditions need not be identical. Equal entries are not always repeated.

The EC50 is the concentration giving half of the maximal effect. A lower EC50 goes with an effect from little substance. By Kd is commonly meant the concentration at which binding is half-saturated. Read a high Kd as a looser complex.

Turning to `NS(=O)(=O)c1cc2c(cc1C(F)(F)F)NCNS2(=O)=O` [HFMZ, hydroflumethiazide], the EC50 is 2 to 5 mM and the dissociation constant Kd was ~5 µM.
Consider `NS(=O)(=O)c1cc2c(cc1Cl)NC(C(Cl)Cl)NS2(=O)=O` (centres unmarked) [TCMZ, trichlormethiazide], for which the EC50 fell in the range of 1 to 2 mM; the Kd is 46.8 µM and ~50 µM.
Regarding `NS(=O)(=O)c1cc2c(cc1Cl)NC(C1CC3C=CC1C3)NS2(=O)=O` (centres unmarked) [CYTZ, cyclothiazide], the half-maximal effective concentration (EC50) is 0.1 to 0.2 mM and the equilibrium dissociation constant (Kd) was ~5 µM. Moreover, the “fold lower EC50 for dimerization than HFMZ” value (CYTZ vs HFMZ) came to 20 ×. Further, the “fold lower EC50 for dimerization than TCMZ” value (CYTZ vs TCMZ) is on record as 10 ×.

Values taken from publication PMC3947009 (ACS Chemical Biology, 2013).
